Compound activity: PubChem BioAssay, several laboratories
SR-BI DiI inh = mouse SR-BI HDL lipid transfer inhibition; ldlA[mSR-BI] CHO cells, DiI-HDL uptake fluorescence, 3 h; inhibition, % at 12.5 µM; hit rate 0.96% among 320,000;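 active = mean replicate inhibition of at least 70% and a set share of replicates each scoring 70 or more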;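 note: 0% = median of neutral control wells and 100% = median of positive control wells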
Target sequence (Q61009 whole entry, looked up): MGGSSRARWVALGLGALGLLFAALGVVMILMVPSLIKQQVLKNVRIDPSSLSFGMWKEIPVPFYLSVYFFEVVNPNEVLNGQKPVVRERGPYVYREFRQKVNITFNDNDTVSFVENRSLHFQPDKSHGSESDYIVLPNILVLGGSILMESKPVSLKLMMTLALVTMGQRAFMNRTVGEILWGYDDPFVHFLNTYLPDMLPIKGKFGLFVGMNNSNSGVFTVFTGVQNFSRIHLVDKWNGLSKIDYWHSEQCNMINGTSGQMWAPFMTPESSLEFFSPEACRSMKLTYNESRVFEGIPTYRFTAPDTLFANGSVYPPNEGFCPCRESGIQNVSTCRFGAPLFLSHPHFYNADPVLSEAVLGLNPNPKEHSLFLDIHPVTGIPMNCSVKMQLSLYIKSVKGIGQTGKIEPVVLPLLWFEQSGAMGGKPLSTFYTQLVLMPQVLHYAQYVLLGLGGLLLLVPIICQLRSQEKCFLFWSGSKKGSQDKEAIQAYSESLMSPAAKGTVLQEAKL
CAL PDZ FP-1 = blocks peptide binding to the human CAL PDZ domain; Q9HD26; purified CAL PDZ, TMR-peptide fluorescence polarization, 1 h; inhibition, % at 24.9 µM; hit rate 0.92% among 300,000; AID 602252;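 active = mean inhibition of at least 30% with at least half of replicates also reaching 30%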;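 note: 0% = DMSO neutral control and 100% = excess unlabeled competitor peptide PRC23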
SR-BI DiI-HDL act = SR-BI HDL lipid transfer activation | CHO ldlA[mSR-BI] cells, DiI-HDL uptake fluorescence, 3 h; 100 = double the neutral-control signal | activation, % at 12.5 µM | hit rate 0.096% among 320,000;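 active = mean replicate activation of at least 60% and every replicate at or above 60%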;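 note: 0% = median plate neutral-control signal and 100% = twice that signal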
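System: CHO ldlA[mSR-BI] cells / Medium: HEPES-buffered (25 mM, pH 7.4) F12 plus 0.5% BSA / Probe or stimulus: labelled HDL, 10 µg/mL / Doses: single compound concentration, delivered by pin transfer / Schedule: 3 h, 37 °C / Measured by: DiI fluorescence, bottom read / Measure: cell-associated DiI fluorescence as measure of HDL uptake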
CAL PDZ FP-2 = blocks peptide binding to human CAL PDZ domain; Q9HD26; purified CAL PDZ, TMR-peptide fluorescence polarization, 1 h; inhibition, % at 20 µM; hit rate 0.02% among 330,000; AID 504414;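 active = highest replicate inhibition of at least 40%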;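 note: plate controls were DMSO neutral control wells for no effect and unlabeled competitor peptide control wells for full effect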
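Material: tagged CAL PDZ protein CerCALP, purified; buffer or medium: sodium phosphate/NaCl buffer pH 7.4 with TCEP, IgG, Thesit; also added: fluorescent TMR peptide probe; schedule: 1 h incubation at room temperature before polarization reading; technique: fluorescence polarization from S- and P-plane intensities, G-factor corrected; control set: unlabelled peptide and DMSO controls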
ATG4B inh = inhibitors of human ATG4B cysteine protease | Q9Y4P1 | hit rate 0.51% among 340,000 | ATG4B cleavage of LC3-PLA2, NBD-HPC fluorescence, 1 h | inhibition, % at 8.33 µM; in the data active = inhibition above about 40%
An asterisk follows results filed as active; . = no result shown. Sampled rows, rich in hits. Any-hit rate of the full collection: about 2.3%.

SMILES | SR-BI DiI inh | CAL PDZ FP-1 | SR-BI DiI-HDL act | CAL PDZ FP-2 | ATG4B inh
O=C(COc1ccc(-c2nnco2)cc1)N1CCOCC1 | -16 | . | 16 | 0 | 6
CNC(=O)OCc1nc(SSC(C)(C)C)n(C)c1COC(=O)NC | -19 | 1 | 19 | -1 | -9
Cc1cc(NC(=O)c2ccccc2F)n(-c2nc3ccccc3[nH]2)n1 | 76* | -2 | -76 | -1 | -20
Cn1c2c(c3ccccc31)CCN(CCCCN1CCN(c3ccccc3)CC1)C2=O | 11 | -1 | -11 | -1 | 0
CCn1c(SC)nnc1C1CCN(CC(=O)Nc2ccccc2N2CCOCC2)CC1 | . | -1 | . | -2 | 8
CC1(C)CC(CC(=O)NC(=S)Nc2ccc([N+](=O)[O-])cc2)C(=O)O1 (configuration not stated) | 90* | 0 | -90 | -2 | 1
COCC(C)NC(=O)c1cc(OC)cc(OC)c1 (configuration not stated) | -22 | -4 | 22 | -2 | -6
O=C1CC(SC(=Nc2ccccc2)Nc2ccccc2)C(=O)N1c1ccc(Cl)cc1 (configuration not stated) | 71* | -3 | -71 | 0 | -9
Nc1cc2c(cc1Br)-c1ccccc1C2=NO | 30 | -3 | -30 | 0 | 2
COC(=O)C1=CN(Cc2ccc(F)cc2)C=C(C(=O)OC)C1c1cc(OC)c(OC)c(OC)c1 | -13 | -4 | 13 | -3 | -8
NC(=O)/C(=C\c1ccncc1)c1cccc2ccccc12 | -12 | 74* | 12 | -1 | 32
O=C(CC1CCC1)Nc1cccc2c([N+](=O)[O-])cccc12 | . | . | . | . | -5
CC(=O)Nc1cc(C)ns1 | -4 | -4 | 4 | 0 | 3
O=C(COC(=O)Cc1ccc(S(=O)(=O)N2CCOCC2)s1)Nc1ccc(F)cc1F | 7 | 45* | -7 | 0 | -16
CCC(C)(C(=O)NC1CCCC1)N(C(=O)CC1NC(=O)NC1=O)c1c(C)n(C)n(-c2ccccc2)c1=O (configuration not stated) | 0 | . | 0 | 0 | -3
CCCCOC(=O)c1ccc(OC(=O)c2cccnc2)cc1 | -12 | 33* | 12 | 0 | -7
COc1cc(C(=O)N2CCN(S(=O)(=O)c3cccs3)CC2)cc(OC)c1C | 37 | 58* | -37 | -1 | -1
Cc1ccc([N+](=O)[O-])c(OCCN2CCCCCC2)c1 | -9 | 57* | 9 | -1 | 2
Cc1[nH]c2ccccc2c1/C=N/Nc1ccc([N+](=O)[O-])cc1S(=O)(=O)Nc1ccc(Cl)cc1 | 83* | . | -83 | -1 | -5
COc1ccc(OC)c(NC(=O)C(=O)c2cn(CC(=O)N3CCCC3)c3ccccc23)c1 | 80* | -1 | -80 | -3 | -7
Cc1ccc(-c2nnn3c2nc(NCCc2ccc(S(N)(=O)=O)cc2)c2ccccc23)cc1 | -88 | -9 | 88* | 1 | 13
O=C(Cn1cnc2ccccc2c1=O)N1CCN(S(=O)(=O)c2ccc(F)cc2)CC1 | -24 | . | 24 | 0 | -7
C/C(=N\Nc1cc(-c2ccccc2)nc(-c2ccccc2)n1)c1ccc(O)c(C)c1 | 94* | 5 | -94 | 0 | 21
CNS(=O)(=O)c1cccc(C(=O)OCC(=O)c2ccc[nH]2)c1 | -16 | -3 | . | -2 | -30
Cn1nc(C(F)(F)F)cc1-c1ccc(S(N)(=O)=O)s1 | -18 | -7 | 18 | 0 | 1
SMILES | SR-BI DiI inh | CAL PDZ FP-1 | SR-BI DiI-HDL act | CAL PDZ FP-2 | ATG4B inh
Cc1nc2ccc(C(=O)N/N=C/c3ccccc3O)cc2[nH]1 | 68 | -4 | -68 | -3 | -9
COC(=O)c1cn(NC(=O)Cc2cccc(OC)c2)c(=O)c2ccccc12 | -1 | 34* | 1 | -1 | 10
CCCN(CC(=O)Nc1ccccc1C)C(=O)c1sc2ccccc2c1Cl | 7 | 61* | -7 | 0 | -7
Fc1ccccc1-c1nc(NC2CCCC2)c2ccccc2n1 | 34 | -6 | -34 | -3 | 1
CC(=O)c1c(C)[nH]c(C(=O)OCC(=O)Nc2cc(C(F)(F)F)ccc2N2CCOCC2)c1C | 72* | -7 | -72 | . | -10
O=C(Nc1cccnc1Cl)c1ccc2c(Cl)c3c(nc2c1)CCC3 | -5 | -1 | 5 | -2 | 6
O=C(Nc1nc(-c2cc(F)ccc2F)cs1)c1cccc(N2C(=O)CCC2=O)c1 | 68 | -1 | -68 | -3 | -13
O=C(N/N=C/c1cc2c(cc1Cl)OCO2)c1cccc(Br)c1 | 81* | -3 | -81 | -3 | -1
Cc1ccc(-n2ncc(Cl)c2C(=O)NC2CC2)cc1 | 25 | 59* | -25 | -1 | -4
COc1ccc(C(=O)Nc2nc3ccccc3[nH]2)cc1OC | 14 | 0 | -14 | -2 | -5
CN1/C(=C\C=C2/SC(=S)NC2=O)C(C)(C)c2ccccc21 | -7 | -10 | 7 | -4 | -29
CSCCC1COC(c2cccs2)=N1 (configuration not stated) | -12 | 31* | 12 | -1 | -7
COc1ccc(NC(=O)c2cc(-c3ccc(OC)c(OC)c3)nc3ccccc23)c(OC)c1 | 95* | -6 | -95 | -3 | -7
O=C(CN1CCC(NC(=O)C2CC2)CC1)Nc1cccc(F)c1 | -23 | 0 | 23 | -3 | -2
COc1ccccc1N1CCN(C(=O)C2CCC(CNS(=O)(=O)c3ccc(NC(C)=O)cc3)CC2)CC1 (configuration not stated) | 51 | -1 | -51 | 0 | -9
COc1ccccc1NS(=O)(=O)c1cc([N+](=O)[O-])ccc1N/N=C/c1c[nH]c2ccccc12 | 83* | -3 | -83 | 0 | 33
COC(=O)Cc1ccc(NC(=S)NNC(=O)C2CC2)cc1 | -15 | . | 15 | 0 | -2
Cc1ccc2c(Cn3ccnc3)cc(=O)oc2c1C | -9 | 3 | 9 | 0 | -1
O=C1C=CC(=O)N1c1ccc2c(c1)C(NC(=O)C(F)(F)F)c1ccccc1-2 (configuration not stated) | 43 | . | -43 | 0 | -15
COc1cc2[nH]c(=S)nc(NCCCOC(C)C)c2cc1OC | 19 | 42* | -19 | -2 | -18
CC1CCN(CC(=O)Nc2ccc(C(=O)N3CCCCC3)cc2)CC1 | -3 | -5 | 3 | -3 | -5
COc1ccc(/C(C)=N\Nc2nc(-c3ccc(Cl)cc3)cc(C(F)(F)F)n2)cc1OC | 61 | 6 | -61 | 0 | -12
COCc1cc(C)nc2sc(C(=O)Nc3ccccc3Br)c(N)c12 | 79* | -1 | -79 | 1 | 8
